Reference: PMC3129651 (Pharmaceutical research, 2010)
“Also recorded” adds a separate entry of the source. Counter-ions that a name gives are not always drawn. Like-named read-outs stand apart in the source and are kept apart here. One block for each molecule: values may come before it.

How the values were obtained:
[1] = tested on: WT rat sandwich-cultured hepatocytes; experiment: 20-min efflux study in day 4 WT rat sandwich-cultured hepatocytes; assay type: in vitro ADME
Method in brief: (§1)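 Male Wistar WT or Mrp2-deficient TR⁻ rat hepatocytes were seeded on collagen I 6-well plates (~1.5 × 10^6 cells/well TR, 1.75 × 10^6 WT), overlaid with Matrigel and used on day 4. They were preloaded for 20 min at 37°C with 99mTc probe (5 μCi/mL) in standard HBSS. Efflux then ran 20 min at 37°C in standard (basolateral) or Ca2+-free HBSS (basolateral + canalicular), with 100 μM MK571, 20 μM GF120918 or 0.6% DMSO. Decay-corrected gamma counts of medium and lysate were taken, and efflux was expressed as % of preloaded mass. n=4 WT, 3 TR livers, triplicate.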

[2] = rats, 0.25 mCi dose, 30 min after intravenous administration; cited from earlier work
[3] = cited from earlier work
[4] = tested on: human sandwich-cultured hepatocytes; experiment: 20-min efflux study in day 7 human sandwich-cultured hepatocytes; assay type: in vitro ADME
[5] = tested on: suspended rat hepatocytes; experiment: Preliminary uptake time course in suspended rat hepatocytes sampling over 60min
[6] = tested on: TR^− rat sandwich-cultured hepatocytes; assay type: in vitro ADME
Method in brief: as §1

Oct [7] = assay type: in vitro ADME; settings: suspended rat hepatocytes, 14C-TEA 20μM, 20μM glycyrrhizic acid; for initial 14C-TEA uptake in the presence of inhibitor: 200μM clonidine, 10μM desipramine
Oatp [8] = assay type: in vitro ADME; settings: suspended WT rat hepatocytes; 3H-E217G 1μM; inhibitor 20μM
[9] = tested on: suspended WT rat hepatocytes; assay type: in vitro ADME; settings: 99mTc-MEB 5μCi/mL, 20μM rifamycin SV, 20μM glycyrrhizic acid, 200μM clonidine, 10μM desipramine, 5μM decynium 22, 10μM ketoprofen
OATP1B3 = settings: inhibition of OATP1B3; cited from earlier work
Oat2 = molecular target: T1, Oat2 (Rattus norvegicus, UniProt Q5RLM2); experiment: 3H-PAH uptake over 60 min in freshly isolated rat hepatocytes; assay type: in vitro ADME; settings: 50μM MK571 in the incubation medium
T1 sequence (Q5RLM2 1-535): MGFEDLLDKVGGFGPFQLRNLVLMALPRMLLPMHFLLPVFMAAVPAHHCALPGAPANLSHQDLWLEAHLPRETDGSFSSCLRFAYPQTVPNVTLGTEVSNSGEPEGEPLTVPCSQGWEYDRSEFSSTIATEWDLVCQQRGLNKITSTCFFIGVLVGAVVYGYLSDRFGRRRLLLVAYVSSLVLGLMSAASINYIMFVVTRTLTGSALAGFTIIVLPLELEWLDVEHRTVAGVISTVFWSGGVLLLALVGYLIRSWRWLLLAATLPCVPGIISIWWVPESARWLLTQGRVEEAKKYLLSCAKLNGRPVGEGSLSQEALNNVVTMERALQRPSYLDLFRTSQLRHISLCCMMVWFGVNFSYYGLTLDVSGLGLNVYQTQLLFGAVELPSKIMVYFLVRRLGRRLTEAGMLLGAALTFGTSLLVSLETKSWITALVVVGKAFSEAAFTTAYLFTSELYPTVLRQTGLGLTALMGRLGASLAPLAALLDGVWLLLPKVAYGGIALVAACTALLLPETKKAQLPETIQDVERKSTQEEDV

[10] = tested on: suspended human hepatocytes; assay type: in vitro ADME; settings: 99mTc-MEB 5μCi/mL, 20μM rifamycin SV, 200μM clonidine, 10μM desipramine, 5μM decynium 22, 10μM ketoprofen
[11] = tested on: suspended rat hepatocytes
OCT [12] = experiment: Initial uptake of 14C-TEA in suspended human hepatocytes with inhibitors; assay type: in vitro ADME; settings: 14C-TEA 20μM, 5μM decynium 22
[13] = tested on: WT sandwich-cultured rat hepatocytes; experiment: 10-min accumulation study; assay type: in vitro ADME; settings: 2μM GF120918; siNT- and siBcrp-infected rat SCH
OATP [14] = experiment: Initial uptake of 3H-E217G in suspended human hepatocytes with inhibitors; assay type: in vitro ADME; settings: 3H-E217G 1μM, 20μM rifamycin SV
[15] = control WT rat SCH, 5μCi/mL, 20min preload
[16] = human SCH, control, 5μCi/mL, 20min preload
[17] = TR- rat SCH, 5μCi/mL, 20min preload

SMILES: Cc1cc(C)c(NC(=O)CN(CC(=O)[O-])CC(=O)[O-])c(C)c1Br.Cc1cc(C)c(NC(=O)CN(CC(=O)[O-])CC(=O)[O-])c(C)c1Br.[99Tc+4] [^99mTc-MEB, ^99mTechnetium-mebrofenin]
basolateral efflux over 20 min [1, 15]: 25.0±6.7 % of total preloaded mass | canalicular efflux over 20 min [1, 15]: 15.3±5.7 % of total preloaded mass | hepatocellular content in cell lysate at the end of the 20-min efflux experiment, Rat Inhibitor ([1]; day 4 WT rat SCH, Inhibitor = 100μM MK571 for 99mTc-MEB and 20μM GF120918 for 99mTc-MIBI): 63.4 ± 4.8% of the total substrate mass preloaded | fraction of basolateral efflux ([1]; rat SCH): 62.0 % of total efflux | fraction of canalicular efflux ([1]; rat SCH): 38.0 % of total efflux | total efflux ([1]; rat SCH, 20-min efflux study design): 40.3±5.4% | dose recovered in the liver [2]: ~ 95% | dose recovered in bile ([3]; 2.3mCi dose intravenously, healthy human subjects, within 180 min): ~ 84% | dose recovered in urine ([3]; after 24 hours in humans): ~ 1.5 % of the dose | dose taken up by the liver ([3]; humans): More than 98% | hepatic excretion half-life ([3]; humans): 16 min | canalicular efflux, human compared to rat SCH ([4]; 20-min efflux): ~ 3 fold | hepatocellular content in cell lysate at the end of the 20-min efflux experiment, Human Inhibitor ([4]; day 7 human SCH, Inhibitor = 100μM MK571 for 99mTc-MEB and 20μM GF120918 for 99mTc-MIBI): 27.7 ± 0.4% of the total substrate mass preloaded | fraction of basolateral efflux ([4]; human SCH): 26.7 % of total efflux | fraction of canalicular efflux ([4]; human SCH): 73.3 % of total efflux | total efflux ([4]; human SCH, 20-min efflux study design): 62.4±8.0% | basolateral efflux over 20 min [4, 16]: 16.7±0.6 % of total preloaded mass | canalicular efflux over 20 min [4, 16]: 45.8±8.6 % of total preloaded mass | linear range of uptake [5]: 1.5 min | basolateral efflux over 20 min [6, 17]: 31.8±6.2 % of total preloaded mass | canalicular efflux over 20 min [6, 17]: negligible; also recorded: completely ablated | hepatocellular content in cell lysate at the end of the 20-min efflux experiment, Rat TR- ([6]; day 4 TR- rat SCH, n=3): 78.8 ± 13.2% of the total substrate mass preloaded

SMILES: CC1(C)[C@@H](O[C@H]2O[C@H](C(=O)O)[C@@H](O)[C@H](O)[C@H]2O[C@@H]2O[C@H](C(=O)O)[C@@H](O)[C@H](O)[C@H]2O)CC[C@]2(C)[C@H]3C(=O)C=C4[C@@H]5C[C@@](C)(C(=O)O)CC[C@]5(C)CC[C@@]4(C)[C@]3(C)CC[C@@H]12 [glycyrrhizic acid]
reduction of 14C-TEA uptake compared to control (Oct [7]): 62.1% | initial 14C-TEA uptake in the presence of inhibitor (Oct [7]): 37.9 % of control | initial 3H-E217G uptake in the presence of inhibitor (Oatp [8]): 23.8 % of control | initial 99mTc-MEB uptake in the presence of inhibitor [9]: 39.5 % of control

effect of inhibitor on 3H-PAH uptake (Oat2): not significantly influenced
SMILES: CN(C)C(=O)CCSC(SCCC(=O)O)c1cccc(/C=C/c2ccc3ccc(Cl)cc3n2)c1 (stereo not shown) [MK571, MK-571 sodium salt]
Ki (OATP1B3): 600 nM

SMILES: Clc1cccc(Cl)c1N=C1NCCN1 [clonidine]
initial 99mTc-MEB uptake in the presence of inhibitor [10]: marginal effects | initial 14C-TEA uptake in the presence of inhibitor (Oct [7]): 23.7 % of control | initial 99mTc-MEB uptake in the presence of inhibitor [9]: marginal effects

linear range of uptake [11]: 2.5 min
SMILES: C[C@]12CC[C@@H]3c4ccc(O)cc4CC[C@H]3[C@@H]1CC[C@@H]2O[C@@H]1O[C@H](C(=O)O)[C@@H](O)[C@H](O)[C@H]1O [^3H-E217G, Estradiol-17-β-D-glucuronide]

SMILES: CCN1/C(=C/c2ccc3ccccc3[n+]2CC)C=Cc2ccccc21.[I-] [decynium 22]
initial 99mTc-MEB uptake in the presence of inhibitor [10]: marginal effects | initial 14C-TEA uptake in the presence of inhibitor (OCT [12]): 54.2 % of control | initial 99mTc-MEB uptake in the presence of inhibitor [9]: marginal effects

SMILES: COc1cc2c(cc1OC)CN(CCc1ccc(NC(=O)c3cccc4c(=O)c5cccc(OC)c5[nH]c34)cc1)CC2 [GF120918, N-(4-[2-(1,2,3,4-tetrahydro-6,7-dimethoxy-2-isoquinolinyl)ethyl]-phenyl)-9,10-dihydro-5-methoxy-9-oxo-4-acridine carboxamide]
decrease of 99mTc-MIBI basolateral efflux ([1]; rat SCH, GF120918 20μM): ~ 2.3 fold | decrease of 99mTc-MIBI canalicular efflux ([1]; rat SCH, GF120918 20μM): 1.5 fold | decrease of 99mTc-MIBI basolateral efflux ([4]; human SCH, GF120918 20μM): ~ 2.9 fold | decrease of 99mTc-MIBI canalicular efflux ([4]; human SCH, GF120918 20μM): 2.1 fold | effect on 99mTc-MIBI BEI and in vitro Clbiliary (biliary excretion) [13]: ablated; also recorded: inhibited completely | increase in hepatocellular accumulation (cells only) of 99mTc-MIBI [13]: ~ 2 fold

SMILES: CC[N+](CC)(CC)CC [^14C-TEA, tetraethylammonium]
linear range of uptake [5]: 5 min

SMILES: CO[C@H]1/C=C/O[C@@]2(C)Oc3c(C)c(O)c4c(O)c(cc(O)c4c3C2=O)NC(=O)/C(C)=C\C=C\[C@H](C)[C@H](O)[C@@H](C)[C@@H](O)[C@@H](C)[C@H](OC(C)=O)[C@@H]1C [rifamycin SV]
initial 99mTc-MEB uptake in the presence of inhibitor [10]: 35.4 % of control | initial 3H-E217G uptake in the presence of inhibitor (Oatp [8]): 15.5 % of control | initial 99mTc-MEB uptake in the presence of inhibitor [9]: 20.7 % of control | initial 3H-E217G uptake in the presence of inhibitor (OATP [14]): 51.5 % of control
